Source: ChEMBL document CHEMBL4229573, “Discovery of Quinazolines That Activate SOS1-Mediated Nucleotide Exchange on RAS” (ACS Med Chem Lett, 2018)
Active and inactive are the calls of the source. No cut-off for these calls is given here.

Assays:
[1] = target: T1, Son of sevenless homolog 1 (Homo sapiens) (UniProt Q07889); assay: Biphasic activity at SOS1 in human HeLa cells assessed as reduction in ERK1/2 T202/Y204 phosphorylation at 100 uM measured after 30 mins by Western blot analysis; format: cell-based
T1 sequence (whole entry): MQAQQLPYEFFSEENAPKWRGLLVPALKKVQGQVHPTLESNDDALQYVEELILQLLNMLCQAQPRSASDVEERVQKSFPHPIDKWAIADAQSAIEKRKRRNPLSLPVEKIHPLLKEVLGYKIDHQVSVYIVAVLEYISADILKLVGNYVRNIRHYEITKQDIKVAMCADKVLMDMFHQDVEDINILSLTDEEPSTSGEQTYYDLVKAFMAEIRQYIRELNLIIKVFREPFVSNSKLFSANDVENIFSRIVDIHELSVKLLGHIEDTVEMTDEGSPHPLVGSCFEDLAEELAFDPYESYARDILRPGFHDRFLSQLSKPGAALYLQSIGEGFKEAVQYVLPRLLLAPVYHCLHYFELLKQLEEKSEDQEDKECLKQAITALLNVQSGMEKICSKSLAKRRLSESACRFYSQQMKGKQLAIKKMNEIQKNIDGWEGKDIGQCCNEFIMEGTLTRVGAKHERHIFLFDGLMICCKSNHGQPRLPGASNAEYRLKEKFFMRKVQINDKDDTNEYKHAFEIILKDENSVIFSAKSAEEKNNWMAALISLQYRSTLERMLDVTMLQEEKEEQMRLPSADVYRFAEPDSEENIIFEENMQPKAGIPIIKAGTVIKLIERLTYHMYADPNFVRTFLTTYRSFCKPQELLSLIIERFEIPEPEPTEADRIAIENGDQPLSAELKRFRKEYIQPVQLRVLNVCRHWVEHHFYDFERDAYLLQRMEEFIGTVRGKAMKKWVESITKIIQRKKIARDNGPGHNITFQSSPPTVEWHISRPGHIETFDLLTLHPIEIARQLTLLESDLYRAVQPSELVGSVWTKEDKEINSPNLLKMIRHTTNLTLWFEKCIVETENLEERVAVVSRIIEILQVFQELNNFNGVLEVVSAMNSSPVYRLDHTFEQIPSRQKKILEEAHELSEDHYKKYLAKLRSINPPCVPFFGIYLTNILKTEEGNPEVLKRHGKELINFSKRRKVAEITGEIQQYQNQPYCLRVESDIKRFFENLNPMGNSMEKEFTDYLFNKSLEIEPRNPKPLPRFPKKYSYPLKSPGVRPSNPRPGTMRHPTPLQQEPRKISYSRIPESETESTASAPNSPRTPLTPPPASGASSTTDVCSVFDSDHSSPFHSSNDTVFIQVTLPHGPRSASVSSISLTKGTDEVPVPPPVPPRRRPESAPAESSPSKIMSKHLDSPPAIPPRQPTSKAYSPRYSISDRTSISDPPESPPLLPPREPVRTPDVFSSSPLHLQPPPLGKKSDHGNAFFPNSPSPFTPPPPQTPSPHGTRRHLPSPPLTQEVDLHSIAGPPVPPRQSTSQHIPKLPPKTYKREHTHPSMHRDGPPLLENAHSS
How it was run: (§1)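 HeLa cells treated for 30 min with compound at concentrations up to 100 μM. RAS-GTP and ERK1/2 phosphorylated at T202/Y204 were detected by blotting and quantified. EGF (50 ng/mL, 5 min) served as the positive control for pathway activation.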

[2] = target: T1, Son of sevenless homolog 1 (Homo sapiens); assay: Activation of SOS1 in human HeLa cells assessed as effect on RAS-GTP levels by measuring […] at 12.5 uM after 30 mins by active RAS pull-down assay relative to control; format: cell-based; how it was run: as §1
[3] = target: T1, Son of sevenless homolog 1 (Homo sapiens); assay: Activation of SOS1 in human HeLa cells assessed as effect on ERK1/2 phosphorylation at T202/Y204 residue by measuring […] at 12.5 uM after 30 mins by Western blot analysis relative to control; format: cell-based; how it was run: as §1
[4] = target: T1, Son of sevenless homolog 1 (Homo sapiens); assay: Activation of SOS1 in human HeLa cells assessed as effect on RAS-GTP levels by measuring […] at 25 uM after 30 mins by active RAS pull-down assay relative to control; format: cell-based; how it was run: as §1
[5] = target: T1, Son of sevenless homolog 1 (Homo sapiens); assay: Activation of SOS1 in human HeLa cells assessed as effect on ERK1/2 phosphorylation at T202/Y204 residue by measuring […] at 25 uM after 30 mins by Western blot analysis relative to control; format: cell-based; how it was run: as §1
[6] = target: T1, Son of sevenless homolog 1 (Homo sapiens); assay: Activation of SOS1 in human HeLa cells assessed as effect on ERK1/2 phosphorylation at T202/Y204 residue by measuring […] at 6.3 uM after 30 mins by Western blot analysis relative to control; format: cell-based; how it was run: as §1
[7] = target: T1, Son of sevenless homolog 1 (Homo sapiens); assay: Activation of SOS1 in human HeLa cells assessed as effect on RAS-GTP levels by measuring […] at 6.3 uM after 30 mins by active RAS pull-down assay relative to control; format: cell-based; how it was run: as §1
[8] = target: T1, Son of sevenless homolog 1 (Homo sapiens); assay: Activation of SOS1 in human HeLa cells assessed as effect on RAS-GTP levels by measuring […] at 3.1 uM after 30 mins by active RAS pull-down assay relative to control; format: cell-based; how it was run: as §1
[9] = target: T1, Son of sevenless homolog 1 (Homo sapiens); assay: Activation of SOS1 in human HeLa cells assessed as effect on ERK1/2 phosphorylation at T202/Y204 residue by measuring […] at 100 uM after 30 mins by Western blot analysis relative to control
[10] = target: T1, Son of sevenless homolog 1 (Homo sapiens); assay: Activation of SOS1 in human HeLa cells assessed as effect on RAS-GTP levels by measuring […] at 100 uM after 30 mins by active RAS pull-down assay relative to control; format: cell-based; how it was run: as §1
[11] = target: T1, Son of sevenless homolog 1 (Homo sapiens); assay: Activation of SOS1 in human HeLa cells assessed as effect on ERK1/2 phosphorylation at T202/Y204 residue by measuring […] at 3.1 uM after 30 mins by Western blot analysis relative to control; format: cell-based; how it was run: as §1
[12] = target: T1, Son of sevenless homolog 1 (Homo sapiens); assay: Activation of SOS1 in human HeLa cells assessed as effect on RAS-GTP levels by measuring […] at 50 uM after 30 mins by active RAS pull-down assay relative to control; format: cell-based; how it was run: as §1
[13] = target: T1, Son of sevenless homolog 1 (Homo sapiens); assay: Activation of SOS1 in human HeLa cells assessed as effect on ERK1/2 phosphorylation at T202/Y204 residue by measuring […] at 50 uM after 30 mins by Western blot analysis relative to control; format: cell-based; how it was run: as §1
[14] = target: Mitogen-activated protein kinase 3 (Homo sapiens) (UniProt P27361); assay: Inhibition of human ERK1 using myelin basic protein as substrate measured in presence of [gamma33P]ATP
[15] = target: Mitogen-activated protein kinase 1 (Homo sapiens) (UniProt P28482); assay: Inhibition of human ERK2 using myelin basic protein as substrate measured in presence of [gamma33P]ATP
Chain of Mitogen-activated protein kinase 1 (Homo sapiens) (P28482 whole entry): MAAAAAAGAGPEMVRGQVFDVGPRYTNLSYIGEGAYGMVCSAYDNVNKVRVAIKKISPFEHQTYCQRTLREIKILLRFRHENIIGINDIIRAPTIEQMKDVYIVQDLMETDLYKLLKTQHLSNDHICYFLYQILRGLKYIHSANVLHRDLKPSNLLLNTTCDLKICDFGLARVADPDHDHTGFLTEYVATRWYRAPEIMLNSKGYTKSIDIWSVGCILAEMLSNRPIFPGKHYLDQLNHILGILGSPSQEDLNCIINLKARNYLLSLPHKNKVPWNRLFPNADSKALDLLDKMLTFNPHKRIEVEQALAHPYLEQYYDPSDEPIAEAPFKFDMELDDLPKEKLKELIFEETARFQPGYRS

Chain of Mitogen-activated protein kinase 3 (Homo sapiens) (P27361 whole entry): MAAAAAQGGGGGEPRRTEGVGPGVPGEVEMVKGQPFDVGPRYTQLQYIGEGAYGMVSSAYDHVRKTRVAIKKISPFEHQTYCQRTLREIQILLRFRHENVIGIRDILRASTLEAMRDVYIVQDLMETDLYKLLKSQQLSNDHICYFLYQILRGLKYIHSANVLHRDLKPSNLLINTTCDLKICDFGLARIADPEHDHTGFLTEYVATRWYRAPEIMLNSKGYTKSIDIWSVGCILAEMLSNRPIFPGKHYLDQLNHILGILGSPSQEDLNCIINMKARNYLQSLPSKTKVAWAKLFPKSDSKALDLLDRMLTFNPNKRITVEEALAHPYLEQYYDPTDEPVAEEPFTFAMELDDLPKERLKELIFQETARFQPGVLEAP

| SMILES | Activity [1] | fold change (FC) [2] | fold change (FC) [3] | fold change (FC) [4] | fold change (FC) [5] | fold change (FC) [6] | fold change (FC) [7] | fold change (FC) [8] | fold change (FC) [9] | fold change (FC) [10] | fold change (FC) [11] | fold change (FC) [12] | fold change (FC) [13] | inhibition [14] | inhibition [15] |
| --- | --- | --- | --- | --- | --- | --- | --- | --- | --- | --- | --- | --- | --- | --- | --- |
| CC[C@@H](Nc1nc(Nc2ccc(F)c(Cl)c2)nc2ccccc12)C1CCC1 | inactive |  |  |  |  |  |  |  |  |  |  |  |  |  |  |
| CC(C)C[C@@H](Nc1nc(Nc2ccc(F)c(Cl)c2)nc2ccccc12)C1CC1 | inactive |  |  |  |  |  |  |  |  |  |  |  |  |  |  |
| C[C@@H](Nc1nc(Nc2ccc(F)c(Cl)c2)nc2c(C3=CCNCC3)cccc12)C1CC1 |  | 1.72 | 1.98 | 1.6 | 1.98 | 1.29 | 1.08 | 1.41 | 0.58 | 1.51 | 1.43 | 1.56 | 1.16 |  |  |
| Clc1cc(Cl)cc(Nc2nc(NCc3ccco3)c3ccccc3n2)c1 | inactive |  |  |  |  |  |  |  |  |  |  |  |  |  |  |

Further lines, results first:

| Activity [1] | fold change (FC) [2] | fold change (FC) [3] | fold change (FC) [4] | fold change (FC) [5] | fold change (FC) [6] | fold change (FC) [7] | fold change (FC) [8] | fold change (FC) [9] | fold change (FC) [10] | fold change (FC) [11] | fold change (FC) [12] | fold change (FC) [13] | inhibition [14] | inhibition [15] | SMILES |
| --- | --- | --- | --- | --- | --- | --- | --- | --- | --- | --- | --- | --- | --- | --- | --- |
|  | 0.98 | 1.83 | 1.18 | 2.52 | 0.94 | 1.39 | 1.15 | 0.59 | 1.54 | 1.05 | 1.14 | 2.43 |  |  | C[C@@H](Nc1nc(Nc2ccc(F)c(Cl)c2)nc2c(CN)cccc12)C1CC1 |
|  | 0.97 | 1.59 | 1.58 | 1.87 | 1.82 | 1.64 | 1.22 | 0.44 | 1.66 | 1.11 | 1.61 | 1.18 |  |  | C[C@@H](Nc1nc(Nc2ccc(F)c(Cl)c2)nc2c(CCN)cccc12)C1CC1 |
| inactive |  |  |  |  |  |  |  |  |  |  |  |  |  |  | CC[C@H](Nc1nc(Nc2ccc(F)c(Cl)c2)nc2ccccc12)C1CC1 |
|  | 0.53 | 1.67 | 0.69 | 1.61 | 1.03 | 0.85 | 0.95 | 4.01 | 1.39 | 1.16 | 1.26 | 3.68 | inactive | inactive | C[C@@H](Nc1nc(Nc2ccc(F)c(Cl)c2)nc2ccccc12)C1CC1 |
| inactive |  |  |  |  |  |  |  |  |  |  |  |  |  |  | C[C@@H](Nc1nc(Nc2ccc(F)c(Cl)c2)nc2ccccc12)C1CCC1 |
